Results published in ChEMBL document CHEMBL1129931, “Structure-activity studies on 2-methyl-3-(2(S)-pyrrolidinylmethoxy) pyridine (ABT-089): an orally bioavailable 3-pyridyl ether nicotinic acetylcholine receptor ligand with cognition-enhancing properties” (J Med Chem, 1997).
Calls of active or inactive are those of the source. No cut-off for these calls is given here.

Legend:
Mus musculus [1] = assay: Minimum dose of the drug (intraperitoneal) required that elicited a statistically significant response in mouse inhibitory avoidance assay; format: functional
Summary of the method: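 Mice were dosed ip 15 min before training in a dark-light chamber, where entering the dark side was paired with a mild foot shock. The index of memory was latency to enter the dark chamber in a later test session.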

IMR-32 [2] = assay: The maximal efficacy relative to 100 uM nicotine; format: functional, Homo sapiens
Mus musculus [3] = assay: Minimum dose of the drug (intraperitoneal) required for elicited a statistically significant response in seizure assay; format: functional
Mus musculus [4] = assay: Minimum dose of the drug (intraperitoneal) required for elicited a statistically significant response in hypothermia assay; format: functional
Summary of the method: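 Body temperature was taken by rectal probe inserted 3 cm, about 20 min after ip injection. The same mice had just completed a 15-min open-field activity session.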

[5] = Oral bioavailability in dog; format: ADME, organism-based, Canis lupus familiaris; conditions: in vivo
Summary of the method: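 Fasted beagle dogs (n = 3–6) received 500 nmol/kg by oral gavage or slow iv bolus. Jugular plasma was sampled over 8 h, and parent drug was measured by reverse-phase HPLC. Bioavailability is reported as mean ± SEM.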

[6] = target: Neuronal acetylcholine receptor subunit alpha-7 (Homo sapiens, UniProt P36544); assay: Bindind affinity value obtained by measuring the displacement of radioligand [125I]alpha-bungarotoxin from K-28 cells stably express human Nicotinic acetylcholine receptor alpha7; format: cell-based
Sequence of Neuronal acetylcholine receptor subunit alpha-7 (P36544 whole entry): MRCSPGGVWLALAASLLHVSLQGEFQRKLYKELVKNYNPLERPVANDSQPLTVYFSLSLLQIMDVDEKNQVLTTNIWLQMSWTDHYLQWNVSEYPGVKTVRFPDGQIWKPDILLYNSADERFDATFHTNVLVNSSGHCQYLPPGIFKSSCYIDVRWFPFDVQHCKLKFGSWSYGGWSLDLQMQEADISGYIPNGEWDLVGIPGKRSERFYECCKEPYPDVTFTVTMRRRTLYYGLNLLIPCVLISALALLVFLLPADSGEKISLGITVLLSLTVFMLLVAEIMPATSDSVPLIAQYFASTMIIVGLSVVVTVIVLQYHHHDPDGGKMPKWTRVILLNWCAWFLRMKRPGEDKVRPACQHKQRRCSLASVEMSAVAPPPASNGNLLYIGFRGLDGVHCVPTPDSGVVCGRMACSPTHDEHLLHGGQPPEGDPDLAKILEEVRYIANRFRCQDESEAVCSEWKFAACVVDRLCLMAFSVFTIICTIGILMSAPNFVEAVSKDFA

IMR-32 [7] = assay: Concentration required to elicit ganglionic receptors measured using [86Rb+] flux functional assay in a human neuroblastoma-derived IMR-32 cell line; format: cell-based
Summary of the method: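 Ganglionic-type (α3-containing) receptor function assessed as 86Rb+ flux in human neuroblastoma IMR-32 cells; EC50 reported as mean ± SEM, n = 3–5.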

[8] = Half-life was measured in (in vitro) dog liver slice experiments following intravenous administration to dogs; format: ADME, organism-based, Canis lupus familiaris; conditions: in vivo
Summary of the method: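 Beagle dogs were fasted overnight, with water available. They received 500 nmol/kg as a slow iv bolus into the saphenous vein. Jugular blood was sampled over 8 h, and plasma parent drug was measured by reverse-phase HPLC (electrochemical or derivatization/fluorescence detection).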

[9] = Half-life was measured in (in vitro) dog liver slice experiments; format: ADME, Canis lupus familiaris; conditions: dog liver slices
Summary of the method: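 Compounds at a final 12 μg/mL were incubated with dog liver slices at 37 °C for times up to 24 h. Medium was removed and frozen, then parent compound was quantified by HPLC. Half-life and % remaining at 24 h were reported.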

Mus musculus [10] = assay: Minimum dose of the drug (intraperitoneal) required elicited a statistically significant response in locomotor activity assay; No significant effect at (0.0062-6.2) dose range; format: functional, organism-based
[11] = target: Neuronal acetylcholine receptor; assay: Binding affinity value obtained by measuring the displacement of radioligand [3H](-)-cytisine from a preparation of whole rat brain
[12] = target: Neuronal acetylcholine receptor; assay: Binding affinity value obtained by measuring the displacement of radioligand [3H](-)-cytisine from whole rat brain Nicotinic acetylcholine receptor

Structure (SMILES)	EDmin (Mus musculus [1]) [µM/kg]	Max (IMR-32 [2]) [%]	EDmin (Mus musculus [3]) [µM/kg]	EDmin (Mus musculus [4]) [µM/kg]	bioavailability [5] [%]	Ki [6] [µM]	EC50 (IMR-32 [7]) [µM]	half-life [8] [h]	half-life [9] [h]	EDmin (Mus musculus [10])	Ki [11] [µM]	Ki [12] [µM]
CN1CCC[C@H]1c1cccnc1 [NICOTINE]	0.62	100	41	6.2	–	–	–	–	–	–	–	–
Cc1ncccc1OC[C@H]1CCCN1	–	11	–	–	66	> 10	50	1.4	> 24	–	–	–
Cc1cc([C@@H]2CCCN2C)on1 [ABT-418]	0.062	85	62	19	1.2	4.05	64	0.21	3	–	–	–
Cc1ncccc1OC[C@@H]1CCCN1C	–	29	–	–	5.8	> 10	25	0.31	9	–	–	–
Cc1ncccc1OC[C@@H]1CCCN1 [POZANICLINE]	0.62	8	774	>62	61.5	> 10	150	1.6	> 24	inactive	–	–
CN1CCC[C@H]1COc1cccnc1	–	100	–	–	–	1.53	63	–	–	–	0.00028	–
Cc1ncccc1OC[C@H]1CCCN1C	–	–	–	–	4.9	> 10	–	0.61	8.5	–	–	3
